Experimental data pooled from the literature.
Protocols differ between the studies behind these lines.
Target: Phosphorylase b kinase gamma catalytic chain, liver/testis isoform (PHKG2, Homo sapiens, UniProt P15735)
One construct used (P15735 1-406): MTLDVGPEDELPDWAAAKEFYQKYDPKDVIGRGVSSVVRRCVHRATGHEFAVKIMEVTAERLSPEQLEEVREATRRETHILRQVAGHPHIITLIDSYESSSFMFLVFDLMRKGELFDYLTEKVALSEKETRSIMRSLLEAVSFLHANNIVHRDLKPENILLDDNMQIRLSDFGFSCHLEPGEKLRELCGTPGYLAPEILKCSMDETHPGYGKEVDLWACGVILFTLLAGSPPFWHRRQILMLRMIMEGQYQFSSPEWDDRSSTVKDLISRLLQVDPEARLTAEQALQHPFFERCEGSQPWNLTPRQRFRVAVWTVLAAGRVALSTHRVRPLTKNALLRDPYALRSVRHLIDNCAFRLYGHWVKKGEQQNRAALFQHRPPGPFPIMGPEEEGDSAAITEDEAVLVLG

`C[C@H]1CCN(c2nccc(-c3cnn4ncccc34)n2)C1` gave a remaining binding of 79% (binding; 1 µM).
`N#CC1(c2ccccn2)CCN(Cc2cc(C(=O)N3CCCC3)c(=O)n3ccccc23)CC1` has a remaining binding of 85% (cell-free assay; competition with immobilised ligand; 1 µM).
With `Nc1ncc2c(n1)-c1c([nH]c3ccc(C#CC4CC4)cc13)CCCC2` the remaining binding was 100% (binding; competition with immobilised ligand; 1 µM).
With `C[C@@H](c1ccc(-n2cnc3c(N)ncnc32)cc1)N1CCc2nn(C)c(Cc3ccccc3)c2C1=O` the remaining binding was 100% (binding; competition with immobilised ligand; 0.1 µM).
The remaining binding of `CN(C)c1nccc(-c2cnn3ncccc23)n1` is reported as 86% (binding; 1 µM).
For `C[C@@H]1CN(c2cc(-c3n[nH]c4ccc(OC5(C)CC5)cc34)ncn2)C[C@H](C)O1`, the remaining binding was 91% (cell-free assay; competition with immobilised ligand; 0.1 µM).
`CN(CCCC(F)(F)F)c1nccc(-c2cnn3ncccc23)n1` gave a remaining binding of 100% (binding; 1 µM).
`O=C(c1ccc(Nc2ncc(Cl)c(-c3ccc(Cl)s3)n2)cc1)N1CCC(N2CCCC2)CC1` gave a remaining binding of 66% (binding; competition with immobilised ligand; 1 µM).
The remaining binding of `CCN1CCN(Cc2ccc(C(=O)Nc3ccc(C)c(Oc4ccc5c(c4)CC(=O)N5)c3)cc2C(F)(F)F)CC1` is reported as 100% (binding; competition with immobilised ligand; 1 µM).
With `O=C(NCC1CCOCC1)c1n[nH]cc1NC(=O)c1c(F)cccc1F` the remaining binding was 96% (binding; competition with immobilised ligand; 1 µM).
`CS(=O)(=O)N1CCCC(NC(=O)[C@H](CCC2CCCCC2)NC(=O)c2ccc(CNC(=O)c3cnc4ccccn34)cc2)C1` (stereo partly drawn) gave a remaining binding of 100% (cell-free assay; competition with immobilised ligand; 0.1 µM).
With `CNC(=O)[C@@H]1CC[C@@H](n2c(-c3ccc4cnccc4c3)nc3ccc(C(=O)NCc4cccc(C(N)=O)c4)cc32)C1` the remaining binding was 99% (binding; competition with immobilised ligand; 1 µM).
With `CN(C)c1ncc(F)c(-c2cnn3ncccc23)n1` the remaining binding was 69% (binding; 1 µM).
`CN(C)C(=O)Cn1cc(-c2nc([C@@](C)(c3ccc(-c4cnc(N)nc4)cc3)C3CC3)no2)cn1` gave a remaining binding of 80% (cell-free assay; competition with immobilised ligand; 1 µM).
The remaining binding of `O=C(c1ccc(Nc2nccc(-c3cc4ccccc4s3)n2)cc1)N1CCC(N2CCCC2)CC1` is reported as 64% (binding; competition with immobilised ligand; 1 µM).
The remaining binding of `C[C@H](c1cccc(C#N)c1)n1cc(Cl)cc(C(N)=O)c1=N` is reported as 100% (cell-free assay; competition with immobilised ligand; 1 µM).
The remaining binding of `N[C@@H]1CCN(c2nccc(-c3cnn4ncccc34)n2)C1` is reported as 84% (binding; 1 µM).
For `Cc1cnc(Nc2ccc(C(=O)N3CCC(N4CCCC4)CC3)cc2)nc1-c1cc2ccccc2s1`, the remaining binding was 51% (binding; competition with immobilised ligand; 1 µM).
`COc1ncc2cc3ccccc3nc2c1C#N` has a remaining binding of 100% (cell-free assay; competition with immobilised ligand; 5 µM).
The remaining binding of `O=C(NCCCC1CCCCC1)c1ccc(CNC(=O)c2cnn(-c3ccccc3)c2C(F)(F)F)cc1` is reported as 100% (cell-free assay; competition with immobilised ligand; 0.1 µM).
`Cc1cnn2ncc(-c3ccnc(N(C)C)n3)c2c1` has a remaining binding of 95% (binding; 1 µM).
